What was measured:
[1] = target: T1, Amine oxidase [flavin-containing] B (Homo sapiens, UniProt P27338); test: Inhibition of human recombinant MAO-B at 100 uM using tyramine as substrate preincubated with enzyme for 30 mins followed by incubation with substrate for 30 mins by Amplex Red reagent based fluorometric method relative to control; conditions: 0.5 h, read-out: INH
T1 sequence (P27338 whole entry): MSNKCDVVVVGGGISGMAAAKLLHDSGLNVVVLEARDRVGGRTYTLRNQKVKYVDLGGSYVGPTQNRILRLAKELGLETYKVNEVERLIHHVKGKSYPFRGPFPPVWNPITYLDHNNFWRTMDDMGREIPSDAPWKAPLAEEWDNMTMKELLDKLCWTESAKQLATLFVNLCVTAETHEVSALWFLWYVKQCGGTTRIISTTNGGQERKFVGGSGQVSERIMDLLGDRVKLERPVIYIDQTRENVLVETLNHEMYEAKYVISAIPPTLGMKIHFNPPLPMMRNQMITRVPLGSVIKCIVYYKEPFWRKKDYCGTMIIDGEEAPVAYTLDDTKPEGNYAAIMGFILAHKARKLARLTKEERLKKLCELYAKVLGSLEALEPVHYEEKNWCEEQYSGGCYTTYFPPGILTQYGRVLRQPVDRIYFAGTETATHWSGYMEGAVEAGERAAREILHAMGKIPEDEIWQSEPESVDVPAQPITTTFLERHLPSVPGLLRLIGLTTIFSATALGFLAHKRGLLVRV

[2] = target: T2, Amine oxidase [flavin-containing] A (Homo sapiens, UniProt P21397); test: Inhibition of human recombinant MAO-A at 10 uM using tyramine as substrate preincubated with enzyme for 30 mins followed by incubation with substrate for 30 mins by Amplex Red reagent based fluorometric method relative to control; conditions: 0.5 h, time 60 min
T2 sequence (P21397 whole entry): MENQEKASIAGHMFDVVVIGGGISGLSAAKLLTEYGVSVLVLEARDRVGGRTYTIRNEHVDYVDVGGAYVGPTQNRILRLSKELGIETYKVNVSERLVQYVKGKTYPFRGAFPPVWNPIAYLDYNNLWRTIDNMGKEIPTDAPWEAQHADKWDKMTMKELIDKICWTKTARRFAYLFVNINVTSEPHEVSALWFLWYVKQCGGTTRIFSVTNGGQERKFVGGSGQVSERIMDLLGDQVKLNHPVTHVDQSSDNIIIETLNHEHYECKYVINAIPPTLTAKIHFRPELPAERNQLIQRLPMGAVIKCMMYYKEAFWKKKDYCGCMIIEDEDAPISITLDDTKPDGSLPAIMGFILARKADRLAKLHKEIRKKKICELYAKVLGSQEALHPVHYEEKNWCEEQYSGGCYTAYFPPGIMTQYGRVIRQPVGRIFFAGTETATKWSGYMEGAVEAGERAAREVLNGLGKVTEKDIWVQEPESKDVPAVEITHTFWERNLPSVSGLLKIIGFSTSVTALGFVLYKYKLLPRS
Summary of the method: (§1)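 Recombinant hMAO-A at 0.5 U/mL in phosphate buffer. Inhibitors are dissolved in 2% DMSO and preincubated with enzyme at 37 °C for 30 min. The working solution is then added: horseradish peroxidase, Amplex (Ampliflu) red and tyramine. Fluorescence (Ex/Em 535/587 nm) is read at 5-min intervals over 30 min at 37 °C. Controls use 2% DMSO. Background without enzyme is subtracted. Peroxidase interference is checked with H2O2.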

[3] = target: T2, Amine oxidase [flavin-containing] A; test: Inhibition of human recombinant MAO-A at 0.01 uM using tyramine as substrate preincubated with enzyme for 30 mins followed by incubation with substrate for 30 mins by Amplex Red reagent based fluorometric method relative to control; conditions: 0.5 h, time 60 min; summary of the method: as §1
[4] = target: T2, Amine oxidase [flavin-containing] A; test: Inhibition of human recombinant MAO-A at 1 uM using tyramine as substrate preincubated with enzyme for 30 mins followed by incubation with substrate for 30 mins by Amplex Red reagent based fluorometric method relative to control; conditions: 0.5 h, time 60 min; summary of the method: as §1
[5] = target: T2, Amine oxidase [flavin-containing] A; test: Inhibition of human recombinant MAO-A at 100 uM using tyramine as substrate preincubated with enzyme for 30 mins followed by incubation with substrate for 30 mins by Amplex Red reagent based fluorometric method relative to control; conditions: 0.5 h, time 60 min; summary of the method: as §1
[6] = target: T2, Amine oxidase [flavin-containing] A; test: Inhibition of human recombinant MAO-A at 0.1 uM using tyramine as substrate preincubated with enzyme for 30 mins followed by incubation with substrate for 30 mins by Amplex Red reagent based fluorometric method relative to control; conditions: 0.5 h, time 60 min; summary of the method: as §1
[7] = target: T2, Amine oxidase [flavin-containing] A; test: Inhibition of human recombinant MAO-A using tyramine as substrate preincubated with enzyme for 30 mins followed by incubation with substrate for 30 mins by Amplex Red reagent based fluorometric method
Summary of the method: as §1, with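 “tyramine.” for “tyramine. Fluorescence (Ex/Em 535/587 nm) is read at 5-min intervals over 30 min at 37 °C.”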

[8] = target: T2, Amine oxidase [flavin-containing] A; test: Inhibition of human recombinant MAO-A at 0.1 nM using tyramine as substrate preincubated with enzyme for 30 mins followed by incubation with substrate for 30 mins by Amplex Red reagent based fluorometric method relative to control; conditions: 0.5 h, time 60 min; summary of the method: as §1
[9] = target: T2, Amine oxidase [flavin-containing] A; test: Inhibition of human recombinant MAO-A at 1 nM using tyramine as substrate preincubated with enzyme for 30 mins followed by incubation with substrate for 30 mins by Amplex Red reagent based fluorometric method relative to control; conditions: 0.5 h, time 60 min; summary of the method: as §1
[10] = target: T2, Amine oxidase [flavin-containing] A; test: Inhibition of human recombinant MAO-A at 0.01 nM using tyramine as substrate preincubated with enzyme for 30 mins followed by incubation with substrate for 30 mins by Amplex Red reagent based fluorometric method relative to control; conditions: 0.5 h, time 60 min; summary of the method: as §1
[11] = target: T2, Amine oxidase [flavin-containing] A; test: Inhibition of human recombinant MAO-A at 1 mM using tyramine as substrate preincubated with enzyme for 30 mins followed by incubation with substrate for 30 mins by Amplex Red reagent based fluorometric method relative to control; conditions: 0.5 h, time 60 min; summary of the method: as §1
[12] = target: T1, Amine oxidase [flavin-containing] B; test: Inhibition of human recombinant MAO-B at 1 mM using tyramine as substrate preincubated with enzyme for 30 mins followed by incubation with substrate for 30 mins by Amplex Red reagent based fluorometric method relative to control; conditions: 0.5 h, read-out: INH
[13] = target: T2, Amine oxidase [flavin-containing] A; test: Inhibition of human recombinant MAO-A assessed as enzyme residual activity using tyramine as substrate at 4XIC50 incubated with enzyme for 15 mins followed by substrate addition by Amplex Red reagent based fluorometric method relative to control; conditions: 0.25 h
Summary of the method: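 Recombinant hMAO-A (1 U mL⁻¹) preincubated with inhibitor for 15 min at 37 °C in 0.05 M potassium phosphate, pH 7.4, with 5% sucrose and 1% DMSO. The mixture was dialysed 24 h at 4 °C (12 000 Da cut-off) against 100 mM potassium phosphate, pH 7.4, 5% sucrose, with two buffer changes. Residual activity was then measured in triplicate and reported as mean ± SEM.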

[14] = target: T2, Amine oxidase [flavin-containing] A; test: Competitive inhibition of human recombinant MAO-A using tyramine as substrate preincubated with enzyme for 30 mins followed by substrate addition and measured for 30 mins by Lineweaver-burk plot analysis

| SMILES | inhibition at 100 µM [1] | inhibition at 10 µM [2] | inhibition at 0.01 µM [3] | inhibition at 1 µM [4] | inhibition at 100 µM [5] | inhibition at 0.1 µM [6] | IC50 [7] | inhibition at 0.0001 µM [8] | inhibition at 0.001 µM [9] | inhibition at 10 pM [10] | inhibition at 1000 µM [11] | inhibition at 1000 µM [12] | Ki [14] | Activity [13] |
| --- | --- | --- | --- | --- | --- | --- | --- | --- | --- | --- | --- | --- | --- | --- |
| CC(C)Nc1nnc(SCC(=O)N(Cc2cccc([N+](=O)[O-])c2)c2ccc(F)cc2)s1 | 28.5% | 86.1% | 23.9% | 46% | 89.1% | 43% | 1070 nM | 10.8% | 13.6% | 6.87% | 92.5% | 36% |  |  |
| C#CCN(C)CCCOc1ccc(Cl)cc1Cl [CLORGILINE] |  | 88.5% | 35.3% | 79.1% | 92.1% | 63.9% |  | 17% | 21.7% | 11.3% | 96.4% |  |  | 88.315% |
| O=C(CSc1nnc(Nc2ccccc2)s1)N(Cc1cccc([N+](=O)[O-])c1)c1ccc(F)cc1 | 20.7% |  |  |  | 41.4% |  |  |  |  |  | 89.5% | 43.1% |  |  |
| C=CCNc1nnc(SCC(=O)N(Cc2cccc([N+](=O)[O-])c2)c2ccc(F)cc2)s1 | 29.2% | 75.2% | 32.7% | 56.5% | 86.4% | 43.2% | 502 nM | 13.5% | 20.5% | 10.2% | 92% | 38.1% |  |  |
| Cc1ccc(Nc2nnc(SCC(=O)N(Cc3cccc([N+](=O)[O-])c3)c3ccc(F)cc3)s2)cc1 | 26.5% |  |  |  | 42.7% |  |  |  |  |  | 87.6% | 37.9% |  |  |
| O=C(NCCN1CCOCC1)c1ccc(Cl)cc1 [MOCLOBEMIDE] |  | 62.4% | 19.6% | 35.8% | 83.1% | 24.5% |  | 12.8% | 15.4% | 7.25% | 95.3% |  |  | 31.253% |

More lines, main results first:

| inhibition at 100 µM [1] | inhibition at 10 µM [2] | inhibition at 0.01 µM [3] | inhibition at 1 µM [4] | inhibition at 100 µM [5] | inhibition at 0.1 µM [6] | IC50 [7] | inhibition at 0.0001 µM [8] | inhibition at 0.001 µM [9] | inhibition at 10 pM [10] | inhibition at 1000 µM [11] | inhibition at 1000 µM [12] | Ki [14] | SMILES | Activity [13] |
| --- | --- | --- | --- | --- | --- | --- | --- | --- | --- | --- | --- | --- | --- | --- |
| 22.4% | 74.1% | 30.3% | 61.9% | 89.5% | 42.1% | 336 nM | 14.2% | 21% | 10.3% | 93.6% | 41.3% |  | CCNc1nnc(SCC(=O)N(Cc2cccc([N+](=O)[O-])c2)c2ccc(F)cc2)s1 |  |
| 34.3% | 76% | 30% | 47.3% | 82.3% | 33.6% | 1170 nM | 11.1% | 19.7% | 6.94% | 90.5% | 40.6% |  | CCCCNc1nnc(SCC(=O)N(Cc2cccc([N+](=O)[O-])c2)c2ccc(F)cc2)s1 |  |
| 26.8% | 78.3% | 25.1% | 62.3% | 91.1% | 45.1% | 241 nM | 12% | 20.5% | 8.5% | 95% | 42.7% |  | CCCNc1nnc(SCC(=O)N(Cc2cccc([N+](=O)[O-])c2)c2ccc(F)cc2)s1 |  |
| 24.2% | 72.6% | 25.5% | 43.2% | 84.3% | 31.8% | 1790 nM | 12.6% | 17.3% | 6.36% | 93.5% | 36% |  | CC(C)CNc1nnc(SCC(=O)N(Cc2cccc([N+](=O)[O-])c2)c2ccc(F)cc2)s1 |  |
| 25.7% | 80.6% | 34.7% | 72.7% | 91.5% | 61.1% | 60 nM | 20.1% | 26.9% | 13.5% | 94.1% | 38.6% | 33 nM | COCCNc1nnc(SCC(=O)N(Cc2cccc([N+](=O)[O-])c2)c2ccc(F)cc2)s1 | 25.956% |
